Assay results published in ChEMBL document CHEMBL2406966, “Structure and Property Based Design of Pyrazolo[1,5-a]pyrimidine Inhibitors of CK2 Kinase with Activity in Vivo” (ACS Med Chem Lett, 2013).
pIC50: −log10 of the molar value. Converted amounts (≈) assume the structure as drawn. The source made the active and inactive calls. No cut-off for these calls is given here.

How the values were obtained:
[1] = test system: MDR1; test: Efflux ratio of apparent permeability across apical to basolateral side in porcine LLC cells expressing MDR1; type: ADME, cell-based, Sus scrofa; details: pig, LLC-PK1
In short: (§1)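 MDR1-expressing LLCK cell monolayers. Apical-to-basolateral apparent permeability (Papp) measured in cm/s; efflux ratio also determined.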

[2] = test system: MDR1; test: Apparent permeability across apical to basolateral side in porcine LLC cells expressing MDR1; type: ADME, cell-based, Sus scrofa; details: pig, LLC-PK1; in short: as §1
[3] = Cmax in po dosed rat; type: ADME, organism-based; set-up: route oral; details: in vivo
[4] = Intrinsic clearance in rat liver microsomes; type: ADME, Microsome; details: read-out: CLH
In short: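 Incubation with rat liver microsomes; intrinsic clearance reported in μL/min/mg.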

[5] = Aqueous solubility of the compound in phosphate buffer at pH 7.4 after 24 hrs; type: physicochemical
[6] = test system: HCT-116; test: Growth inhibition of human HCT116 cells after 72 hrs by Alamar blue assay; type: functional; details: HCT-116, 72 h
[7] = target: Casein kinase II subunit alpha (Homo sapiens, UniProt P68400); test: Inhibition of N-terminal His6X-tagged recombinant human full length casein kinase-2alpha expressed in SF21 cells using BODIPY-FL-RRRDDDSDDD-CONH2 as substrate preincubated for 20 mins measured after 90 mins by mobility shift assay
Chain of Casein kinase II subunit alpha (P68400 whole entry): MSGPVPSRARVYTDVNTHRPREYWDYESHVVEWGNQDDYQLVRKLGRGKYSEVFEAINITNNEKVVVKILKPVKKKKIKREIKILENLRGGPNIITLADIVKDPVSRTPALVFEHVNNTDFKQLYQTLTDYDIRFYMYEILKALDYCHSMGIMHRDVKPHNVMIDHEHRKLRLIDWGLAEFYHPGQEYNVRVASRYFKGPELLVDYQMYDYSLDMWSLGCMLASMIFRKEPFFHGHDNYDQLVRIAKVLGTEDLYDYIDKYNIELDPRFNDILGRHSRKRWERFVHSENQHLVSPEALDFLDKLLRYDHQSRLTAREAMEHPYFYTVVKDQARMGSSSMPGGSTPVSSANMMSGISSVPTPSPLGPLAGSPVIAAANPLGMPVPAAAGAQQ

[8] = physchem; details: octanol/water, pH 7.4
[9] = Antitumor activity against human DLD2 cells xenografted in mouse assessed as tumor growth inhibition at 5 mg/kg, po bid after 14 days relative to control; type: functional; details: DLD2, 336 h, read-out: TGI
[10] = Antitumor activity against human DLD2 cells xenografted in mouse assessed as tumor growth inhibition at 10 mg/kg, po qd after 14 days relative to control; type: functional; details: DLD2, 336 h, read-out: TGI
[11] = test system: Mus musculus; test: In vivo inhibition of CK2 in human DLD2 cells xenografted in mouse assessed as inhibition of AKT phosphorylation at Ser129 at 10 mg/kg, po measured up to 24 hrs by ELISA; type: functional, organism-based; set-up: dose 10 mg/kg
In short: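 DLD-1 AKT1-overexpressing xenograft mice received a single oral dose of 10 mg/kg. pAKT S129 in tumour cell lysates was quantified by ELISA over time and plotted against plasma drug concentration.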

[12] = test system: Mus musculus; test: In vivo inhibition of CK2 in human DLD2 cells xenografted in mouse assessed as inhibition of AKT phosphorylation at Ser129 at 10 mg/kg, po measured at 24 hrs by Western blot analysis; type: functional, organism-based; set-up: dose 10 mg/kg
In short: (§2)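 Mice bearing DLD-1 xenografts overexpressing AKT1 received a single oral dose (10 or 12.5 mg/kg). Tumour cell lysates were taken at 3, 8 and 24 h post-dose and probed for pAKT S129 by Western blot.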

[13] = test system: Mus musculus; test: In vivo inhibition of CK2 in human DLD2 cells xenografted in mouse assessed as inhibition of AKT phosphorylation at Ser129 at 10 mg/kg, po measured at 3 to 8 hrs by Western blot analysis; type: functional, organism-based; set-up: dose 10 mg/kg; in short: as §2
[14] = target: Cyclin-dependent kinase 2 (Homo sapiens, UniProt P24941); test: Inhibition of CDK2 (unknown origin)
[15] = target: Glycogen synthase kinase-3 beta (Homo sapiens, UniProt P49841); test: Inhibition of GSK3beta (unknown origin)
Chain of Glycogen synthase kinase-3 beta (P49841 whole entry): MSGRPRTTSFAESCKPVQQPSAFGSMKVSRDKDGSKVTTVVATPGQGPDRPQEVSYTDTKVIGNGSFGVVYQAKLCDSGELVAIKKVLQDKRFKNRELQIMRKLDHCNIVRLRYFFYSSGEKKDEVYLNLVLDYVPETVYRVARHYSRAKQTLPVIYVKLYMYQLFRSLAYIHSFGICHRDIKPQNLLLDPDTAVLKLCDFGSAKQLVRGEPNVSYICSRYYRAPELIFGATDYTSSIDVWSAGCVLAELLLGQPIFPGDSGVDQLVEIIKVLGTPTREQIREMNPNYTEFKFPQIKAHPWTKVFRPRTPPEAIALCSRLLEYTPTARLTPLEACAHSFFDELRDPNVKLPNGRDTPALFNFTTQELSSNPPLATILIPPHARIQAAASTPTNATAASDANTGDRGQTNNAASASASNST

[16] = target: T1, Dual specificity tyrosine-phosphorylation-regulated kinase 3 (Homo sapiens, UniProt O43781); test: Inhibition of Dyrk-3 (unknown origin)
T1 sequence (O43781 whole entry): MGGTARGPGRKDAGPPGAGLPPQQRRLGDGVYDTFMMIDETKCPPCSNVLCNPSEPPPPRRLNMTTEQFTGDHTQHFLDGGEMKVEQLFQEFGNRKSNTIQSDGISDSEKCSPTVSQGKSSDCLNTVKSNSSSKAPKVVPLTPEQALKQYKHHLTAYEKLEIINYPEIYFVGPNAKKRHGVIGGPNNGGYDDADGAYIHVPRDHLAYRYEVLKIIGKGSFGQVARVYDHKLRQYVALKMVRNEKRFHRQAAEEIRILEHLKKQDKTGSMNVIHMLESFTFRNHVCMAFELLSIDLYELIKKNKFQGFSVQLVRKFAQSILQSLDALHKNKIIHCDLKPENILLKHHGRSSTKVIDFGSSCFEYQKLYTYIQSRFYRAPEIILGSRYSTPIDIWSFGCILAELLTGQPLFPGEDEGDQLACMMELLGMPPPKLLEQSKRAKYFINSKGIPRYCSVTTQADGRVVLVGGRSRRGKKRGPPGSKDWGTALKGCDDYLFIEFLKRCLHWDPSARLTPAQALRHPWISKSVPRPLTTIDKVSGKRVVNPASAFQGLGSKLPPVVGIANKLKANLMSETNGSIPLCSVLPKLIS

[17] = target: Serine/threonine-protein kinase pim-3 (Homo sapiens, UniProt Q86V86); test: Inhibition of PIM3 (unknown origin)
[18] = target: Homeodomain-interacting protein kinase 2 (Homo sapiens, UniProt Q9H2X6); test: Inhibition of Hipk-2 (unknown origin)
Chain of Homeodomain-interacting protein kinase 2 (Q9H2X6 whole entry): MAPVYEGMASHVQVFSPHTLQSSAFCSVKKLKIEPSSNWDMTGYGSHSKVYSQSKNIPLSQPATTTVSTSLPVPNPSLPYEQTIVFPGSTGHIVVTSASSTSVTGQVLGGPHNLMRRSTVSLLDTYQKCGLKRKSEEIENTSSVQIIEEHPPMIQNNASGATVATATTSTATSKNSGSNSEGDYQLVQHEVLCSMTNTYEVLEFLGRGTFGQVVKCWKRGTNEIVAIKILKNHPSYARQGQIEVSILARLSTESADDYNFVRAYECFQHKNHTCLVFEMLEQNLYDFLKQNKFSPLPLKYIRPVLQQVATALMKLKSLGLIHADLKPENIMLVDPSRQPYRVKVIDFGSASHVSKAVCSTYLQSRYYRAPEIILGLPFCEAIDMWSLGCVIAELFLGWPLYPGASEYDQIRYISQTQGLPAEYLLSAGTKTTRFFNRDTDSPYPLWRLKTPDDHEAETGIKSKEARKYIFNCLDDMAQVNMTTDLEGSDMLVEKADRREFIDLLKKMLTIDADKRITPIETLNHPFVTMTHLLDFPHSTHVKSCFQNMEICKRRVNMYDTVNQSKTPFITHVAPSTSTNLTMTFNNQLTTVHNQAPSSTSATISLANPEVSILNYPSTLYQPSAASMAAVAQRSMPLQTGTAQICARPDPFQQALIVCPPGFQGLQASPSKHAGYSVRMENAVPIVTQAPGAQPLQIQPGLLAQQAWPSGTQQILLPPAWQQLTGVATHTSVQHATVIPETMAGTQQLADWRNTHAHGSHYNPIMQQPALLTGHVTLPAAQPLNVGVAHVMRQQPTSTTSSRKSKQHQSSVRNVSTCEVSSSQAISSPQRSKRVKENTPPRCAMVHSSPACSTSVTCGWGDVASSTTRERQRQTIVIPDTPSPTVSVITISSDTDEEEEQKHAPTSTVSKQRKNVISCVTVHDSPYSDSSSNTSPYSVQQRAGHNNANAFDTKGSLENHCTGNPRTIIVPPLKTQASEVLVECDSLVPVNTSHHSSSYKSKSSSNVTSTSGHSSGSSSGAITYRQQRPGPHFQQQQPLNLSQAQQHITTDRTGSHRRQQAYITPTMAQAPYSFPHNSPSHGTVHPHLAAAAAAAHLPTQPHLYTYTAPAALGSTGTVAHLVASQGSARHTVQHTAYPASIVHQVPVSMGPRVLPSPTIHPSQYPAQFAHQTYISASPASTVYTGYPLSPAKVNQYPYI

[19] = target: Death-associated protein kinase 2 (Homo sapiens) (UniProt Q9UIK4); test: Inhibition of Dapk-2 (unknown origin) assessed as residual activity at 0.1 uM/L relative to control
Chain of Death-associated protein kinase 2 (Homo sapiens) (Q9UIK4 whole entry, looked up): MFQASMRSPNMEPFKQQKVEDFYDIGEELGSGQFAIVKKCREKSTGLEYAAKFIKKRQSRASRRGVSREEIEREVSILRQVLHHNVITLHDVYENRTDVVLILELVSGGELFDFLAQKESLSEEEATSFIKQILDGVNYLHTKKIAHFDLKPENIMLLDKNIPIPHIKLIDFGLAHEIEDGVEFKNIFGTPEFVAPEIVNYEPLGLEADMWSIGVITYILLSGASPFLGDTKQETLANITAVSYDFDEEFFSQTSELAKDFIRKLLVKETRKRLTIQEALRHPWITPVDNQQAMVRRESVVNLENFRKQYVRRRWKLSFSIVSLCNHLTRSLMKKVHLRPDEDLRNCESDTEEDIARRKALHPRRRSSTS
In short: (§3)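 KINOMEscan competition binding panel measuring displacement of an immobilized, active-site-directed ligand. Test concentration was 0.1 μM/L. Read-out was residual activity as % of DMSO control.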

[20] = target: Death-associated protein kinase 3 (Homo sapiens) (UniProt O43293); test: Inhibition of Dapk-3 (unknown origin) assessed as residual activity at 0.1 uM/L relative to control
In short: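 Kinome-wide competition binding panel: measures the compound's ability to compete with an immobilized, active-site-directed ligand for kinase binding. Inhibitor tested at 0.1 μM/L. Read-out is residual activity as a percentage of the DMSO control.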

[21] = target: Death-associated protein kinase 1 (Homo sapiens) (UniProt P53355); test: Inhibition of Dapk-1 (unknown origin) assessed as residual activity at 0.1 uM/L relative to control; in short: as §3
[22] = target: Homeodomain-interacting protein kinase 3 (Homo sapiens) (UniProt Q9H422); test: Inhibition of Hipk-3 (unknown origin) assessed as residual activity at 0.1 uM/L relative to control; in short: as §3
[23] = target: Homeodomain-interacting protein kinase 1 (Homo sapiens) (UniProt Q86Z02); test: Inhibition of Hipk-1 (unknown origin) assessed as residual activity at 0.1 uM/L relative to control; in short: as §3
Chain of Homeodomain-interacting protein kinase 1 (Homo sapiens) (Q86Z02 whole entry, looked up): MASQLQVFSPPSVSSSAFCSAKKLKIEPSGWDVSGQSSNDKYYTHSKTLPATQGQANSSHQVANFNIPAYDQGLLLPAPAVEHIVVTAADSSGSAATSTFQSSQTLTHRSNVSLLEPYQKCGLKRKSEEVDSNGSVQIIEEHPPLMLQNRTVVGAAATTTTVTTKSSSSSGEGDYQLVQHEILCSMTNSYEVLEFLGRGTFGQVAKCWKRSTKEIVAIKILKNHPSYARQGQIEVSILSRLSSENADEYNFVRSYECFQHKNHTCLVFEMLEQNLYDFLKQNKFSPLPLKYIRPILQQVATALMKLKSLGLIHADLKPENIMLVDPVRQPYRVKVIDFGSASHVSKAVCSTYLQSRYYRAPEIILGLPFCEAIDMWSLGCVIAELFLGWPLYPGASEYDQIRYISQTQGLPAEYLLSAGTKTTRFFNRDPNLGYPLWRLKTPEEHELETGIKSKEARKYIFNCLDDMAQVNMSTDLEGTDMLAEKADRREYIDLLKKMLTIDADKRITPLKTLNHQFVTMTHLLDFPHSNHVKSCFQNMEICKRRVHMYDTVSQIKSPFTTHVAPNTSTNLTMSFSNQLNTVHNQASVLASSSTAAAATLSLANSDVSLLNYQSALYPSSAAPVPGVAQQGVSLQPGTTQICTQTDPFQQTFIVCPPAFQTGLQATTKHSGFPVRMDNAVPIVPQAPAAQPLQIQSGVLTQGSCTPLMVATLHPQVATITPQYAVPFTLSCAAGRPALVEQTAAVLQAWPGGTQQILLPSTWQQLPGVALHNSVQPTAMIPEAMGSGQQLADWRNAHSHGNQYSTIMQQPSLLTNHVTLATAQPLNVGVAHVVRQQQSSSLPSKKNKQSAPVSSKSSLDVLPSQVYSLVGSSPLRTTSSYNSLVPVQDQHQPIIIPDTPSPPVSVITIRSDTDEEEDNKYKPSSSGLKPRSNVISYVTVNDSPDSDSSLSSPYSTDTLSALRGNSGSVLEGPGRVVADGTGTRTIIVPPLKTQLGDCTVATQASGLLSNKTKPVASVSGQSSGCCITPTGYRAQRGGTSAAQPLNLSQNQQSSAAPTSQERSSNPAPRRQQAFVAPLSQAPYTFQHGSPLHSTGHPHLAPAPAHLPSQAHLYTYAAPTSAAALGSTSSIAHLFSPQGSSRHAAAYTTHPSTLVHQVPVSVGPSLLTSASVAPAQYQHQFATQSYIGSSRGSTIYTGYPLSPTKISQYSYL

[24] = target: Dual specificity tyrosine-phosphorylation-regulated kinase 1A (Homo sapiens) (UniProt Q13627); test: Inhibition of Dyrk-1 (unknown origin) assessed as residual activity at 0.1 uM/L relative to control; in short: as §3
[25] = target: T2, Dual specificity tyrosine-phosphorylation-regulated kinase 2 (Homo sapiens) (UniProt Q92630); test: Inhibition of Dyrk-2 (unknown origin) assessed as residual activity at 0.1 uM/L relative to control; in short: as §3
T2 sequence (whole entry): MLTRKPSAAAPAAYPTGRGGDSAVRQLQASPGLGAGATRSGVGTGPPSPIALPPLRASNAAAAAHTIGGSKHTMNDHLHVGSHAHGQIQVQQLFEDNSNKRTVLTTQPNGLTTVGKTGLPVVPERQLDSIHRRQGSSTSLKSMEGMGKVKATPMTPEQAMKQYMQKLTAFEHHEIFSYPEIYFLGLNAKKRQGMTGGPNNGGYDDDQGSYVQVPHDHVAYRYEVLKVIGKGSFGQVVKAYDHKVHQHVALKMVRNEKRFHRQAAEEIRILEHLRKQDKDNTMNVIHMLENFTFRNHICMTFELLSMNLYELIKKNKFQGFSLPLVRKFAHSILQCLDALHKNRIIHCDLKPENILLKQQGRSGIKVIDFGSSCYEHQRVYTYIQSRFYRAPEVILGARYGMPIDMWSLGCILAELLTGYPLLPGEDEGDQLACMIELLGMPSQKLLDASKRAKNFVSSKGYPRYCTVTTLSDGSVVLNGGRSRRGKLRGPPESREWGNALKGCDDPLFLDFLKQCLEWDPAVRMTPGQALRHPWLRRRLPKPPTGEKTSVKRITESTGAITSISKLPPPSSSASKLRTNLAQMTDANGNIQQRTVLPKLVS

[26] = Plasma half life in rat at 10 mg/kg, po; type: ADME, organism-based; set-up: dose 10 mg/kg, route oral
In short: (§4)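 Rats were given a single oral dose of 10 mg/kg. Plasma pharmacokinetics yielded bioavailability (F, %), half-life (h) and clearance (mL/min/kg).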

[27] = Fraction unbound in human plasma at 10 uM by equilibrium dialysis method; type: ADME, cell-free
[28] = Clearance in rat at 10 mg/kg, po; type: ADME, organism-based; set-up: dose 10 mg/kg, route oral; details: in vivo; in short: as §4
[29] = Oral bioavailability in rat at 10 mg/kg; type: ADME, organism-based; details: in vivo; in short: as §4
[30] = target: Voltage-gated inwardly rectifying potassium channel KCNH2 (Homo sapiens, UniProt Q12809); test: Binding affinity to human ERG expressed in CHO cells by IonWorks assay
Chain of Voltage-gated inwardly rectifying potassium channel KCNH2 (Q12809 whole entry): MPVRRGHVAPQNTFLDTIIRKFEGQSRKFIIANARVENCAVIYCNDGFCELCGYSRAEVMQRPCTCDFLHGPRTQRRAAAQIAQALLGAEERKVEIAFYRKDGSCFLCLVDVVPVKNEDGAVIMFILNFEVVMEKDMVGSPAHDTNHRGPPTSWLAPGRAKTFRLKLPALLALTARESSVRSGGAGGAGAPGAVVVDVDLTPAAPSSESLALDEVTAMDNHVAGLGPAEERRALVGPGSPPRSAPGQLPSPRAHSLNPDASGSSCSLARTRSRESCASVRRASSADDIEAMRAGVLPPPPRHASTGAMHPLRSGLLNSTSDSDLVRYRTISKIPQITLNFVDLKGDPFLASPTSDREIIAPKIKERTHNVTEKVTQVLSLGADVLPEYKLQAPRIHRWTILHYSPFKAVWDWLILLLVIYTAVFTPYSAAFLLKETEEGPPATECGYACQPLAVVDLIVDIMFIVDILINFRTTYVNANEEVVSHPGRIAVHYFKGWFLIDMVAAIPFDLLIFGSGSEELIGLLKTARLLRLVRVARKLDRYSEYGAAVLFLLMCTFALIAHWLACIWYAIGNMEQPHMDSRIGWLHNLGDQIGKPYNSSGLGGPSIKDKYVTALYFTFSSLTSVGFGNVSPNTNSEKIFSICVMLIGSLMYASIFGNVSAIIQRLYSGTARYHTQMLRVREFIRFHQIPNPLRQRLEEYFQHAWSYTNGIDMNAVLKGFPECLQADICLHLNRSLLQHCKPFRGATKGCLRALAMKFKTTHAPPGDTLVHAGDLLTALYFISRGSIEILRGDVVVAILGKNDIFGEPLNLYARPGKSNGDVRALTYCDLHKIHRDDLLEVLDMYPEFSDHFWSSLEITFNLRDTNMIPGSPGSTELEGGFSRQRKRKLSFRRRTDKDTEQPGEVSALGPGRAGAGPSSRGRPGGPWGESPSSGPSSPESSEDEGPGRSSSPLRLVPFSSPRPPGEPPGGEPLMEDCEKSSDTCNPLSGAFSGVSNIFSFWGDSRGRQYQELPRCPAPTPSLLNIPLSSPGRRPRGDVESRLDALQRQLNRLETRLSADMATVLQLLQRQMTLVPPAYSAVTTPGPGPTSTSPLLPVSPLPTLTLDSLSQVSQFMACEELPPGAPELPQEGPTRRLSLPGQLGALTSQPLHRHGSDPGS

[31] = cells; details: Homo sapiens, HCT-116
[32] = Inhibition of casein kinase-2 (unknown origin); set-up: species or system Homo sapiens
In short: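 Recombinant human full-length CK2α phosphorylating a synthetic peptide substrate, run at Km ATP concentration.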

[33] = test system: Mus musculus; test: In vivo inhibition of CK2 in human DLD2 cells xenografted in mouse assessed as inhibition of AKT phosphorylation at Ser129 at 12.5 mg/kg, po measured at 3 to 24 hrs by Western blot analysis; type: functional, organism-based; set-up: dose 12.5 mg/kg; in short: as §2

| SMILES | Cmax [3] [nM] | microsomal CLint [4] [µL/min/mg] | solubility at 24 h [5] [µM] | GI50 [6] [nM] | pIC50 [7] | logD at 5 h [8] | half-life [26] [h] | fraction unbound at 10 µM [27] | bioavailability [29] [%] | pIC50 [30] | pIC50 [31] | further results |
| --- | --- | --- | --- | --- | --- | --- | --- | --- | --- | --- | --- | --- |
| CC(=O)Nc1cc(Nc2cc(Nc3ccn(CCN4CCCC4)n3)n3ncc(C#N)c3n2)ccc1C | < 100 | 65 | 3 (≈ 1.45 µg/mL) | 100 | > 8.52 | 2.5 |  |  |  |  |  | efflux ratio [1]: 100; Papp A→B [2]: 0.2 ×10⁻⁶ cm/s |
| CC(=O)Nc1cc(Nc2cc(NC3CC3)n3ncc(C#N)c3n2)ccc1C |  | 15 | 8 (≈ 2.89 µg/mL) | 81 |  | 2.4 | 2.6 | 0.08 |  |  |  | inhibition in vivo at 5 mg/kg [9]: 37%; inhibition in vivo at 10 mg/kg [10]: 28%; inhibition [11]: Active; inhibition [12]: inactive; inhibition [13]: Active; pIC50 [14]: 5.14; pIC50 [15]: 5.59; pIC50 [16]: 7.15; pIC50 [17]: 6.82; pIC50 [18]: 7.40; Activity [19]: 43%; Activity [20]: 22%; Activity [21]: 21%; Activity [22]: 39%; Activity [23]: 38%; Activity [24]: 43%; Activity [25]: 18% |
| CC(=O)Nc1cc(Nc2cc(NC3COC3)n3ncc(C#N)c3n2)ccc1C1CC1 |  | < 4 | 11 (≈ 4.44 µg/mL) | 59 | > 8.52 | 2.2 | 1.4 | 0.2 | 47 | < 4.48 | 8.22 | CL/F [28]: 23 mL/min/kg |
| CC(=O)Nc1cc(Nc2cc(NC3CC3)n3nccc3n2)ccc1C |  |  |  |  |  |  |  |  |  |  | < 5.48 | pIC50 [32]: 6.57 |
| CC(=O)Nc1cc(Nc2cc(NC3COC3)n3ncc(C#N)c3n2)c(F)cc1C1CC1 | < 1000 | < 4 | 8 (≈ 3.37 µg/mL) | 74 | > 8.52 | 2.1 |  | 0.21 | < 5 | < 4.48 | 8.52 |  |
| CC(=O)Nc1cc(Nc2cc(NC3CC3)n3ncc(C#N)c3n2)c(F)cc1C |  | 36 | 5 (≈ 1.9 µg/mL) | 57 | > 8.52 | 2.3 |  | 0.13 |  | 4.80 | 8.70 | inhibition [33]: Active |
